High-throughput results (PubChem)
The list is not random: actives were taken first. Their share in the collection is about 1.7%.
Scp-1 inhibitor: Scp-1 phosphatase inhibitors, primary screen, biochemical, colorimetric, uHTS; Carboxy-terminal domain RNA polymerase II polypeptide A small phosphatase 1 (Homo …; hit rate 0.88% among 340,000; inhibition, % at 20 µM; Recombinant Scp1, phosphopeptide, malachite green phosphate absorbance; AID 493091, 2011;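 active = inhibition above about 50% at 20 µM, limit read from the data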;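 also: plate controls were DMSO wells with enzyme for no effect and wells lacking enzyme for full effect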
Target sequence (Q9GZU7 76-261 limits assumed): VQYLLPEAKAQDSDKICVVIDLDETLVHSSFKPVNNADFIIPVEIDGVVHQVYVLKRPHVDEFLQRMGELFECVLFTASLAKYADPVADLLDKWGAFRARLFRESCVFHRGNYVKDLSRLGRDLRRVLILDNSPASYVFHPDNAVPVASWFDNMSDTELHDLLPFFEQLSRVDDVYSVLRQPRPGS
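Test system: SCP-1 phosphatase catalytic domain, residues 76-261 | Compound dosing: One concentration, 20 µM, with 1.0% DMSO | Schedule: 45 min room-temperature reaction, 5 min colour, 30 min stabiliser | Detection: Absorbance at 630 nm | Read-out basis: % inhibition of SCP-1 phosphate liberation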
DSG3 Ab inh: inhibitors of pemphigus antibody binding to DSG3, primary screen, biochemical, bead-based, flow cytometry, scFv-GFP | Desmoglein-3 (Homo sapiens), P32926 | DSG3-coupled beads, scFv-anti-DSG3-GFP binding; active compounds read low | binding (percent of control), % at 10 µM | hit rate 0.48% among 310,000 | AID 588358, 2011;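 active = binding more than 3 SD below its plate's average and above zero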;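 also: hits lower antibody fragment binding to DSG3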
LMPTP block: LMPTP phosphatase inhibitors, primary screen, biochemical, fluorescence intensity, uHTS | Low molecular weight phosphotyrosine protein phosphatase (Homo sapiens), P24666 | recombinant LMPTP-A, OMFP fluorogenic substrate | inhibition, % at 20 µM | hit rate 0.22% among 360,000 | AID 651560, 2012;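 active = compounds that cut the enzyme signal by at least half of the control window in the single-dose screen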;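 also: plate controls were DMSO wells with enzyme plus substrate for no effect and substrate without enzyme for full effect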
Target sequence (P24666 whole entry, looked up): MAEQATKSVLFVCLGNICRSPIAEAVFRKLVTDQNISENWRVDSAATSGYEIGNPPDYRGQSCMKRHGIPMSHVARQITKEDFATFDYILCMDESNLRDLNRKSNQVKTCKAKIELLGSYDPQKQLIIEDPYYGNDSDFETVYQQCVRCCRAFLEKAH
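Assay system: LMPTP-A phosphatase enzyme | Input: 0.625 nM enzyme | Also added: Fluorogenic phosphatase substrate OMFP at 400 µM final | Compound dosing: One test concentration per compound, 20 µM, with 3% DMSO overall | Schedule: 50 min enzyme reaction at room temperature, protected from light | Signal: Fluorescence intensity | Benchmarks: no-enzyme and uninhibited controls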
SUMO1 PPI mod: modulators of SUMO1 protein-protein interactions, primary screen, biochemical, uHTS; AID 602429, 2012; hit rate 0.33% among 360,000; inhibition, % at 20 µM; Small ubiquitin-related modifier 1 (Homo sapiens), P63165; SUMO1 binding to a labelled peptide, TR-FRET, 1 h; in the data active = inhibition above about 37%
Target sequence (P63165 whole entry, looked up): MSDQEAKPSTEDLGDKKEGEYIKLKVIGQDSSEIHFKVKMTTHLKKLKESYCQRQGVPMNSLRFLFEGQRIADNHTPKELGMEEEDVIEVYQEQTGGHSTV
STEP inh: STEP phosphatase inhibitors, primary screen, biochemical, fluorescence intensity, uHTS; inhibition, % at 20 µM; hit rate 0.25% among 360,000; recombinant STEP, OMFP fluorogenic substrate;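 active = inhibition at 20 µM, scaled per plate between control wells, above about 37%, limit read from the data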;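 also: 0% = DMSO with enzyme and substrate and 100% = substrate only without enzyme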
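Test system: STEP tyrosine phosphatase / Reagent: OMFP at 25 µM / Doses: 20 µM, 1% DMSO / Read-out: percent inhibition scaled to no-enzyme and uninhibited-enzyme controls, plate-pattern corrected / Detection: FITC-channel fluorescence of OMFP product / Medium: Bis-Tris buffer pH 6.0, 2.5 mM DTT, 0.005% Tween 20 / Schedule: 20 min at room temperature, dark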
Scp1 confirm: Scp-1 phosphatase inhibitors, retest, confirmation, biochemical, colorimetric, single concentration | shares compounds with Scp-1 inhibitor | recombinant SCP-1 catalytic domain, phosphate release, malachite green absorbance | inhibition, % at 20 µM | hit rate 61% among 2,500 | AID 540281, 2011;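 also: plate controls were DMSO with enzyme for no effect and buffer wells lacking enzyme for full effect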
MG interference: colorimetric readout interference by compounds, confirmation, artefact control for Scp-1 inhibitor project, biochemical, single concentration; shares compounds with Scp-1 inhibitor; Colorimetric interference counterscreen, malachite green absorbance 630 nm; apparent inhibition (interference), % at 20 µM; 2,500 tested, under 10 active;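 also: compounds added after enzyme reaction finished so only phosphate colour detection is probed; plate controls were DMSO wells with completed Scp-1 reaction for no effect and substrate wells lacking enzyme for full effect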
Scp-1 Tm shift: Scp-1 binding by thermal shift, confirmation, orthogonal assay for Scp-1 inhibitor project, biophysical, differential scanning fluorimetry | shares compounds with Scp-1 inhibitor | Recombinant SCP1, Sypro Orange thermal shift Tm | thermal shift relative to vanadate control, % at 40 µM | hit rate 25% among 1,500 | AID 540329, 2011;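 active = substances whose mean melting-temperature shift, as a percentage of the reference inhibitor's shift, reaches about 5.3%, limit read from the data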;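 also: 0% = Tm of DMSO wells and 100% = Tm with sodium orthovanadate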
* = called active by the depositor; / = no result shown.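 The calls were made as follows, unless noted: active = inhibition of at least 30% at 20 µM; inactive = the rest.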

SMILES	Scp-1 inhibitor	DSG3 Ab inh	LMPTP block	SUMO1 PPI mod	STEP inh	Scp1 confirm	MG interference	Scp-1 Tm shift
NC(=NCCc1c[nH]c2ccccc12)NC(=O)c1ccc(F)cc1	0.1	102.7	2.5	3.1	3.5	/	/	/
C[C@H](CO)N1C[C@H](C)[C@@H](CN(C)Cc2ccccc2)Oc2c(NS(=O)(=O)c3cn(C)cn3)cccc2C1=O	68.9*	104.2	-0.8	-4.5	1.6	-4.1	-12.9	/
COc1ccc(NC(=O)NC23CC4(C)CC(C)(CC(C)(C4)C2)C3)cc1OC	-5.7	98.2	1.7	-2.8	1.0	/	/	/
Cc1ccc(NC(=O)CCCCCC2NC(=O)NC2C)cc1 (stereo not given)	-2.7	98.1	-0.1	1.6	1.0	11.4	4.5	/
COc1cc(/C=C(/C#N)C(=O)Nc2ccccc2)ccc1OCc1ccc(C(=O)O)cc1	81.7*	84.3	17.5	8.2	26.6	57.7*	-22.5	2.8
O=C(CCn1cnc(-c2ccccc2)c1-c1ccccc1)N/N=C/c1ccc(O)cc1	-5.7	98.0	-0.6	1.0	-3.0	/	/	/
Brc1ccc(-c2nn3c(-c4ccccn4)nnc3s2)o1	72.0*	97.7	0.2	-1.6	5.6	50.3*	-10.9	2.4
Cc1cc(C(=O)COc2ccc3ccc(=O)oc3c2)c(C)n1Cc1cccs1	66.2*	92.8	5.5	26.4	2.7	52.8*	-20.0	-11.8
CCOC(=O)c1nc(-c2ccccc2)oc1N1CCOCC1	-10.4	108.9	-0.3	-3.4	-2.0	/	/	/
CCCNc1c(NC(=O)c2cccs2)c(=O)oc2ccccc12	3.5	107.2	-1.4	-0.5	-1.3	/	/	/
CCc1nc2ccc(C(=O)Nc3cccc(NS(C)(=O)=O)c3)cn2c1N(C)CCN1CCOCC1	/	/	1.3	-3.1	1.1	/	/	/
Cc1cc(C)cc(NC(=O)C2CCN(S(C)(=O)=O)CC2)c1	0.3	113.5	1.3	4.6	0.3	/	/	/
CCn1cc(C(=O)O)c(=O)c2cnc(N3CCN(C(=S)NC(=O)c4ccccc4Cl)CC3)nc21	-6.8	/	/	/	/	/	/	/
CCOc1ccc(NC(=O)c2cccc(S(=O)(=O)Nc3c(C)n(C)n(-c4ccccc4)c3=O)c2)cc1	-4.8	106.3	-0.8	0.3	-2.3	/	/	/
Cc1cc(N2CCN(C(C(=O)NC3CCCC3)c3ccco3)CC2)c2ccccc2n1 (stereo not given)	/	/	56.5*	5.9	/	/	/	/
CCOC(=O)c1cc(C#N)c(SCC(=O)c2cc(C#N)c(SC)nc2C)[nH]c1=O	89.4*	102.6	2.0	13.8	6.3	23.5	-12.0	/
C[C@H](CO)N1C[C@H](C)[C@@H](CN(C)CC2CCCCC2)Oc2c(NS(=O)(=O)c3cn(C)cn3)cccc2C1=O	59.4*	102.2	-1.8	16.4	-2.0	7.5	-3.8	/
CC(=O)Nc1ccc(NC(=O)c2ccc(OCc3c(C)noc3C)cc2)cc1	58.7*	127.5	0.4	-1.3	-3.0	-13.2	-17.5	/
O=c1c(O)cccc2cc(O)c(O)c(O)c12	73.1*	33.0*	89.7*	104.0*	98.5*	/	/	/
